From ChEMBL document CHEMBL2417386, “Novel conjugated quinoline-indoles compromise Plasmodium falciparum mitochondrial function and show promising antimalarial activity” (J Med Chem, 2013)
pIC50: −log10 of the molar value.

Tests used:
Plasmodium falciparum [1] = assay: Ratio of IC50 for trophozoite stage of Plasmodium falciparum 3D7 infected in RBC after 5 hrs to IC50 for Plasmodium falciparum 3D7 infected in RBC after 48 hrs; type: functional
Plasmodium falciparum [2] = assay: Antimalarial activity against mid to late trophozoite stage of Plasmodium falciparum 3D7 infected in RBC assessed as nonviable parasite at 0.001 uM after 0.5 hrs by SYTO 61 staining-based flow cytometric analysis relative to untreated control; type: functional
Plasmodium falciparum [3] = assay: Antimalarial activity against trophozoite stage of Plasmodium falciparum 3D7 infected in RBC assessed as growth inhibition after 5 hrs by SYBR Green-I fluorescence assay; type: functional, organism-based; settings: 3D7, 5 h
In short: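 Trophozoite-stage parasites pulsed with compound for 5 h. Drug then washed out and parasites cultured a further 43 h before survival was assessed.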

Plasmodium falciparum [4] = assay: Ratio of IC50 for trophozoite stage of Plasmodium falciparum 3D7 infected in RBC after 5 hrs in presence of 0.2 uM ALLN to IC50 for trophozoite stage of Plasmodium falciparum 3D7 infected in RBC after 5 hrs in absence of ALLN; type: functional
In short: (§1)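 Trophozoite-stage parasites pulsed 5 h with compound, with or without ALLN (0.2 or 5 μM). Drug and ALLN then removed; culture continued a further 43 h before survival was assessed. Antagonism expressed as the ratio of IC50 with ALLN to IC50 without ALLN.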

Plasmodium falciparum [5] = assay: Antimalarial activity against mid to late trophozoite stage of Plasmodium falciparum 3D7 infected in RBC assessed as nonviable parasite at 0.0002 uM after 0.5 hrs by SYTO 61 staining-based flow cytometric analysis relative to untreated control; type: functional
Plasmodium falciparum [6] = assay: Antimalarial activity against Plasmodium falciparum 3D7 infected in RBC assessed as growth inhibition after 48 hrs by SYBR Green-I fluorescence assay; type: functional, organism-based; settings: 3D7, 48 h
In short: (§2)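 Parasite-infected red cells exposed to compound for 48 h; growth read by SYBR Green-I fluorescence; IC50 derived. Where a ± is given, it is the standard deviation of three individual experiments.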

Plasmodium falciparum [7] = assay: Ratio of IC50 for trophozoite stage of Plasmodium falciparum 3D7 infected in RBC after 5 hrs in presence of 5 uM ALLN to IC50 for trophozoite stage of Plasmodium falciparum 3D7 infected in RBC after 5 hrs in absence of ALLN; type: functional; in short: as §1
Plasmodium falciparum [8] = assay: Antimalarial activity against mid to late trophozoite stage of Plasmodium falciparum 3D7 infected in RBC assessed as abnormal mitochondria at 0.001 uM after 0.5 hrs by MitoTracker Red CMXRos-based fluorescence microscopic analysis relative to untreated control; type: functional
Plasmodium falciparum [9] = assay: Antimalarial activity against mid to late trophozoite stage of Plasmodium falciparum 3D7 infected in RBC assessed as abnormal mitochondria at 0.0002 uM after 0.5 hrs by MitoTracker Red CMXRos-based fluorescence microscopic analysis relative to untreated control; type: functional
Plasmodium falciparum [10] = assay: Antimalarial activity against Plasmodium falciparum K1 infected in RBC assessed as growth inhibition after 48 hrs by SYBR Green-I fluorescence assay; type: functional, organism-based; settings: K1, 48 h; in short: as §2
[11] = Selectivity index, ratio of IC50 for HEK293 cells to IC50 for Plasmodium falciparum 3D7 after 72 hrs; type: toxicity, cell-based; settings: human, read-out: Ratio IC50
In short: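 Parasite (3D7) viability assay and HEK293 viability assay, each with a 72 h exposure. Index taken as the ratio of the IC50 values, HEK293 over 3D7.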

Plasmodium falciparum [12] = assay: Resistant index, ratio of IC50 for Plasmodium falciparum K1 to IC50 for Plasmodium falciparum 3D7; type: functional
In short: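 Ratio of K1 to 3D7 IC50 values. Each IC50 comes from a 48 h drug exposure of the P. falciparum strain, with growth read by SYBR Green-I fluorescence. Where spread is given, it is the standard deviation of three individual experiments.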

[13] = Inhibition of beta-hematin formation after 24 hrs by spectrophotometric analysis in presence of nonidet P40; type: functional
Plasmodium falciparum [14] = assay: Antimalarial activity against mid to late trophozoite stage of Plasmodium falciparum 3D7 infected in RBC assessed as nonviable parasite at 5 uM after 0.5 hrs by SYTO 61 staining-based flow cytometric analysis relative to untreated control; type: functional
Plasmodium falciparum [15] = assay: Antimalarial activity against mid to late trophozoite stage of Plasmodium falciparum 3D7 infected in RBC assessed as abnormal mitochondria at 1.7 uM after 0.5 hrs by MitoTracker Red CMXRos-based fluorescence microscopic analysis relative to untreated control; type: functional
Plasmodium falciparum [16] = assay: Antimalarial activity against mid to late trophozoite stage of Plasmodium falciparum 3D7 infected in RBC assessed as abnormal mitochondria at 0.56 uM after 0.5 hrs by MitoTracker Red CMXRos-based fluorescence microscopic analysis relative to untreated control; type: functional
Plasmodium falciparum [17] = assay: Antimalarial activity against mid to late trophozoite stage of Plasmodium falciparum 3D7 infected in RBC assessed as nonviable parasite at 15 uM after 0.5 hrs by SYTO 61 staining-based flow cytometric analysis relative to untreated control; type: functional
Plasmodium falciparum [18] = assay: Antimalarial activity against mid to late trophozoite stage of Plasmodium falciparum 3D7 infected in RBC assessed as abnormal mitochondria at 5 uM after 0.5 hrs by MitoTracker Red CMXRos-based fluorescence microscopic analysis relative to untreated control; type: functional
Plasmodium falciparum [19] = assay: Gametocytocidal activity against synchronous stage 4 to 5 of transgenic Plasmodium falciparum NF54 gametocyte harboring pfs16 promoter assessed as parasite viability after 72 hrs by MitoTracker Red CMXRos-based assay; type: functional, organism-based; settings: NF54, 72 h
Plasmodium falciparum [20] = assay: Antimalarial activity against mid to late trophozoite stage of Plasmodium falciparum 3D7 infected in RBC assessed as nonviable parasite at 0.56 uM after 0.5 hrs by SYTO 61 staining-based flow cytometric analysis relative to untreated control; type: functional
Plasmodium falciparum [21] = assay: Antimalarial activity against mid to late trophozoite stage of Plasmodium falciparum 3D7 infected in RBC assessed as nonviable parasite at 1.7 uM after 0.5 hrs by SYTO 61 staining-based flow cytometric analysis relative to untreated control; type: functional
Plasmodium falciparum [22] = assay: Antimalarial activity against mid to late trophozoite stage of Plasmodium falciparum 3D7 infected in RBC assessed as abnormal mitochondria at 15 uM after 0.5 hrs by MitoTracker Red CMXRos-based fluorescence microscopic analysis relative to untreated control; type: functional
Plasmodium falciparum [23] = assay: Gametocytocidal activity against synchronous stage 1 to 3 of transgenic Plasmodium falciparum NF54 gametocyte harboring pfs16 promoter assessed as parasite viability after 72 hrs by luciferase reporter gene assay; type: functional, organism-based; settings: NF54, 72 h
Plasmodium falciparum [24] = assay: Antimalarial activity against mid to late trophozoite stage of Plasmodium falciparum 3D7 infected in RBC assessed as nonviable parasite at 3 uM after 0.5 hrs by SYTO 61 staining-based flow cytometric analysis relative to untreated control; type: functional
Plasmodium falciparum [25] = assay: Antimalarial activity against mid to late trophozoite stage of Plasmodium falciparum 3D7 infected in RBC assessed as abnormal mitochondria at 0.6 uM after 0.5 hrs by MitoTracker Red CMXRos-based fluorescence microscopic analysis relative to untreated control; type: functional
Plasmodium falciparum [26] = assay: Gametocytocidal activity against asexual stage of transgenic Plasmodium falciparum NF54 gametocyte harboring pfs16 promoter assessed as parasite viability after 72 hrs by luciferase reporter gene assay; type: functional, organism-based; settings: NF54, 72 h
Plasmodium falciparum [27] = assay: Antimalarial activity against mid to late trophozoite stage of Plasmodium falciparum 3D7 infected in RBC assessed as abnormal mitochondria at 3 uM after 0.5 hrs by MitoTracker Red CMXRos-based fluorescence microscopic analysis relative to untreated control; type: functional
Plasmodium falciparum [28] = assay: Antimalarial activity against mid to late trophozoite stage of Plasmodium falciparum 3D7 infected in RBC assessed as nonviable parasite at 0.6 uM after 0.5 hrs by SYTO 61 staining-based flow cytometric analysis relative to untreated control; type: functional
Plasmodium falciparum [29] = assay: Antimalarial activity against mid to late trophozoite stage of Plasmodium falciparum 3D7 infected in RBC assessed as abnormal mitochondria at 20 uM after 0.5 hrs by MitoTracker Red CMXRos-based fluorescence microscopic analysis relative to untreated control; type: functional

Row | Compound | Ratio IC50 (Plasmodium falciparum [1]) | pIC50 (Plasmodium falciparum [3]) | Ratio IC50 (Plasmodium falciparum [4]) | pIC50 (Plasmodium falciparum [6]) | Ratio IC50 (Plasmodium falciparum [7]) | pIC50 (Plasmodium falciparum [10]) | selectivity ratio at 72 h [11] | Ratio IC50 (Plasmodium falciparum [12]) | pIC50 [13] | also measured
1 | CC1(C)N=C(N)N=C(N)N1OCCCOc1cc(Cl)c(Cl)cc1Cl | 0.9 | 9.40 | 0.7 | 9.34 | 0.7 | – | – | – | – | Activity (Plasmodium falciparum [2]): 73%; Activity (Plasmodium falciparum [5]): 40%; Activity (Plasmodium falciparum [8]): 3%; Activity (Plasmodium falciparum [9]): 3%
2 | Cc1cc(N)c2ccccc2[n+]1C | – | – | – | < 5.40 | – | < 5.30 | – | – | – | –
3 | C[n+]1c(/C=C/c2c[nH]c3cc(F)ccc23)cc(N)c2ccccc21.[I-] | – | – | – | 6.54 | – | 6.85 | 4 | 0.3 | – | –
4 | C[n+]1c(/C=C/c2c[nH]c3ncccc23)cc(N)c2ccccc21.[I-] | – | – | – | 6.40 | – | 6.60 | 4 | 0.3 | – | –
5 | C[n+]1c(/C=C/c2n[nH]c3ccccc23)cc(N)c2ccccc21.[I-] | – | – | – | 6.15 | – | 6.64 | 107 | 0.3 | 2.82 | –
6 | C[n+]1c(/C=C/c2c[nH]c3ccccc23)cc(N)c2ccc(Cl)cc21 | – | – | – | 6.40 | – | 6.72 | 2 | – | 3.52 | –
7 | CCCC[n+]1c(/C=C/c2c[nH]c3ccccc23)cc(N)c2ccccc21 | – | – | – | 6.35 | – | 6.36 | 4 | – | – | –
8 | Nc1cc(/C=C/c2n[nH]c3ccccc23)nc2ccccc12 | – | – | – | 6.85 | – | 6.40 | 164 | 2 | – | –
9 | CCN(CC)CCCC(C)Nc1cc(/C=C/c2c[nH]c3ccccc23)nc2ccccc12 (stereo not given) | 1.7 | 6.77 | 1.6 | 7.00 | 2.6 | 6.48 | 87 | 3 | 2.96 | –
10 | Nc1cc(CCc2c[nH]c3ccccc23)nc2ccccc12 | – | – | – | 6.05 | – | 5.66 | 67 | – | – | –
11 | Cc1[nH]c2ccccc2c1/C=C/c1cc(N)c2ccccc2[n+]1C.[I-] | 4.3 | 6.14 | 1 | 6.77 | 1.7 | 6.64 | 18 | 1.3 | 3.66 | Activity (Plasmodium falciparum [14]): 66%; Activity (Plasmodium falciparum [15]): 86%; Activity (Plasmodium falciparum [16]): 43%; Activity (Plasmodium falciparum [17]): 86%; Activity (Plasmodium falciparum [18]): 97%; pIC50 (Plasmodium falciparum [19]): 5.72; Activity (Plasmodium falciparum [20]): 18%; Activity (Plasmodium falciparum [21]): 42%; Activity (Plasmodium falciparum [22]): 99%; pIC50 (Plasmodium falciparum [23]): 6.46
12 | C[n+]1c(/C=C/c2c[nH]c3ccccc23)cc(N)c2ccccc21.[I-] | 5 | 6.00 | 1.5 | 6.70 | 3 | 6.92 | 35 | 0.6 | 2.85 | Activity (Plasmodium falciparum [24]): 73%; Activity (Plasmodium falciparum [25]): 18%; Activity (Plasmodium falciparum [17]): 81%; pIC50 (Plasmodium falciparum [26]): 7.00; pIC50 (Plasmodium falciparum [19]): 5.40; Activity (Plasmodium falciparum [22]): 100%; Activity (Plasmodium falciparum [27]): 91%; Activity (Plasmodium falciparum [28]): 8%; pIC50 (Plasmodium falciparum [23]): 6.52
13 | CNc1cc(/C=C/c2c(C)[nH]c3ccccc23)[n+](C)c2ccccc12 | – | – | – | 5.85 | – | 5.80 | 16 | – | – | –
14 | C[C@H]1[C@H](OC(=O)CCC(=O)O)O[C@@H]2O[C@@]3(C)CC[C@H]4[C@H](C)CC[C@@H]1[C@@]24OO3 [ARTESUNATE] | – | – | – | – | – | – | – | – | – | pIC50 (Plasmodium falciparum [19]): 8.10
15 | N#CC(C#N)=NNc1cccc(Cl)c1 [CARBONYL CYANIDE M-CHLOROPHENYLHYDRAZONE] | – | – | – | – | – | – | – | – | – | Activity (Plasmodium falciparum [29]): 74%
16 | CN(C)c1ccc2nc3ccc(N(C)C)cc3[s+]c2c1.[Cl-] [METHYLENE BLUE ANHYDROUS] | 1.5 | 7.52 | 2.1 | 7.70 | 3.2 | 8.10 | – | – | – | –
